A selection: hits, their analogues and other compounds. The true share with any hit is near 3.1%.
KCNQ1 act = potentiators or activators of KCNQ1 channel, primary screen, cell-based, thallium flux, high-throughput; Potassium voltage-gated channel subfamily KQT member 1 (Homo sapiens), P51787; CHO-K1 KCNQ1, thallium flux FluxOR fluorescence; stronger effect = higher value; B-score at 10 µM; 310,000 compounds, 0.35% hits;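 active means fluorescence ratio B-score, a plate-corrected score, at least three library SD, with initial intensity B-score within 5 SD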
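Doses: Single concentration per compound, DMSO matched to controls | Test system: KCNQ1-transfected CHO-K1 cells | Timing: 90 min dye loading and 20 min compound exposure, both at room temperature | Measured by: Kinetic FluxOR thallium fluorescence, 10-s 1-Hz baseline, 110-s post-stimulus read | Medium: Assay buffer with matched DMSO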
KCNQ1 inh = inhibitors of human KCNQ1 channel, primary screen, cell-based, thallium flux, high-throughput; Potassium voltage-gated channel subfamily KQT member 1 (Homo sapiens), P51787; CHO-K1 KCNQ1, FluxOR thallium flux fluorescence; stronger effect = higher value; B-score at 10 µM; 310,000 compounds, 1.3% hits; AID 2642, 2010;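 active means compounds whose thallium flux B-score, printed positive for inhibition, exceeds three library SD while starting fluorescence stays within three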;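 further: channel opened by potassium depolarization with thallium stimulus after 20 min compound exposure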
KCNK3 inh = human KCNK3 channel inhibitors, primary screen, CHO cells, FluxOR thallium flux, B-score. B-score at 10 µM. AID 602410, 2012. 340,000 compounds, 0.84% hits. Potassium channel subfamily K member 3 (Homo sapiens), O14649. FluxOR fluorescence; stronger effect = lower value;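 active means B-score under library mean minus 4 SD, starting fluorescence ratio at most library mean plus 5 SD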;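 further: more negative B-score means stronger inhibition of thallium flux through KCNK3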
hERG rescue = hERG rescue from dofetilide block, primary screen, cell-based, CHO-hERG, FluxOR thallium flux, dofetilide IC70 | 310,000 compounds, 0.51% hits | activation (rescue from dofetilide block), less the hit threshold, % at 10 µM | Voltage-gated inwardly rectifying potassium channel KCNH2 (Homo sapiens), Q12809 | dofetilide IC70 present;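 active means activation above the mean of controls blocked by dofetilide plus 5 SD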;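 further: thallium influx through hERG after potassium depolarization seen as dye fluorescence rise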
KCNK9 inh = KCNK9 potassium channel inhibitors, primary screen, HEK293 cells, thallium flux | AID 488922, 2010 | 310,000 compounds, 1.2% hits | B-score at 10 µM | Potassium channel subfamily K member 9 (Homo sapiens), Q9NPC2 | FluxOR thallium flux fluorescence; stronger effect = lower value;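 active means ratio B-score over 3 SD below the library mean, with starting fluorescence within 5 SD of its mean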;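 further: negative B-score means less thallium flux so channel inhibition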
Target sequence (Q9NPC2 whole entry, looked up): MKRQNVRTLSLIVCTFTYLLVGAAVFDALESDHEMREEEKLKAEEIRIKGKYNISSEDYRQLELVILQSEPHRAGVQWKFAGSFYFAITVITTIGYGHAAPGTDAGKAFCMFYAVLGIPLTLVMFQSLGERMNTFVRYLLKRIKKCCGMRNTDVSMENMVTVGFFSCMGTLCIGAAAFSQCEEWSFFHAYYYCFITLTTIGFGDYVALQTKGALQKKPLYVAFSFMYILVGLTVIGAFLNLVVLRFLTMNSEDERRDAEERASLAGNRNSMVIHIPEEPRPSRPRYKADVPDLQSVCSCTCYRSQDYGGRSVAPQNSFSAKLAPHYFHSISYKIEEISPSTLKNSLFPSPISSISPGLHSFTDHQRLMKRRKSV
KCNK9 block conf = KCNK9 potassium channel inhibitors, confirmation, HEK293 cells, thallium flux, duplicate | shares compounds with KCNK9 inh | FluxOR thallium flux fluorescence | inhibition, % at 10 µM | 4,900 compounds, 43% hits | AID 492992, 2010;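 active means thallium signal inhibited by more than 5 SD of the compound-free buffer control wells, on both duplicate plates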
Kir2-1 spec = mouse Kir2.1 channel inhibition, confirmation, selectivity assay for KCNK9 modulator project, cell-based, HEK293, thallium flux. shares compounds with KCNK9 inh. Kir2.1 cells, FluxOR thallium flux fluorescence. inhibition, % at 10 µM. 4,900 compounds, 4% hits. AID 492993, 2010;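 active means thallium signal drop more than 5 SD beyond the mean of the no-compound control wells, seen in both duplicate plates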;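 further: signal is fluorescence rise after thallium addition divided by baseline fluorescence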
HEK293 Tl ctr = thallium flux in non-induced HEK293 cells, confirmation, counter-screen for KCNK9 inhibitor project, cell-based, second counter screen, non-induced KCNK9-HEK293; FluxOR thallium flux; AID 492997, 2010; 4,900 compounds, 40% hits; shares compounds with KCNK9 inh; inhibition, % at 10 µM;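 active means thallium signal drop beyond 5 SD of the untreated control mean, on both duplicate plates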
Hits are given with their value; n = inactive; x = no result given.

SMILES | KCNQ1 act | KCNQ1 inh | KCNK3 inh | hERG rescue | KCNK9 inh | KCNK9 block conf | Kir2-1 spec | HEK293 Tl ctr
CCN(CC(=O)Nc1c(F)cccc1F)C(=O)c1ccc2c(c1)S(=O)(=O)N=C1CCCCCN12 | n | n | n | n | n | x | x | x
O=C(NNc1ccccc1C(F)(F)F)c1sccc1Br | n | n | n | n | -8.7 | 44% | n | n
CCOC(=O)CSc1nc2c(sc(=S)n2-c2ccccc2OC)c(=O)n1Cc1ccco1 | n | n | n | n | -9.1 | n | n | 36%
CCN1CCN(c2nc3c(c(=O)[nH]c(=O)n3C)n2Cc2ccccc2F)CC1 | n | n | n | n | n | x | x | x
COc1ccccc1C(c1nnnn1C(C)(C)C)N1CCCCCC1 (configuration not stated) | n | n | n | n | -8.9 | 30% | n | 28%
CCOC(=O)CSc1nc2c(sc(=S)n2-c2ccccc2OC)c(=O)n1-c1ccccc1OC | n | n | n | n | -10 | n | n | 31%
O=C(NCc1ccco1)C1CCN(c2ccc(S(=O)(=O)N3CCOCC3)cc2[N+](=O)[O-])CC1 | n | n | n | n | -9.3 | n | n | n
CC(Oc1ccc(F)cc1)C(=O)Nc1ccccc1N1CCCCC1 (configuration not stated) | n | 6 | n | n | -8.5 | 52% | 46% | 32%
CC1CC(C)CN(S(=O)(=O)c2ccc3c(c2)CC(C)N3C(=O)C2CCC2)C1 (configuration not stated) | n | n | n | n | n | n | n | n
O=C(O)CCC1(c2ccccc2)NC(=O)NC1=O (configuration not stated) | n | n | n | n | n | x | x | x
CC[n+]1c(/C=C/N(C)c2ccccc2)n(-c2ccccc2)c2ccc(-c3nc4ccccc4s3)cc21 | n | 15 | -9.7 | n | -16 | 90% | 78% | 76%
COc1c(C)cc(C(=O)C2CCCN(C(=O)c3cc(C)on3)C2)cc1C (configuration not stated) | n | n | n | n | n | x | x | x
COc1cccc(OCC(=O)N(C)Cc2nc(-c3cccc(C)c3)no2)c1 | n | n | n | n | n | n | n | n
CCN(Cc1nc2ccccc2c(=O)[nH]1)C(=O)c1cc2c(s1)CCCCC2 | x | x | n | x | x | x | x | x
O=C(c1ccccc1)c1ccc2cc(O)ccc2c1 | n | n | n | n | n | n | n | n
COc1ccc(CCNC(=O)c2c(O)c3ccccc3n(C)c2=O)cc1 | n | n | n | n | n | n | n | n
CC1Cc2ccccc2N1C(=S)NC1CCCC1 (configuration not stated) | n | n | n | n | n | n | n | n
CC(C)C(NC(=O)C(c1ccccc1)c1ccccc1)c1nc2ccccc2[nH]1 (configuration not stated) | n | n | n | n | n | x | x | x
COc1ccc(CN(CCC(c2ccccc2)c2ccco2)C(=O)c2ccco2)cc1 (configuration not stated) | n | n | n | n | -13 | 50% | n | 29%
O=C(CSc1nc(CCC2CCCC2)nc2ccccc12)NCc1ccc2c(c1)OCO2 | n | n | n | n | -13 | 47% | n | n
O=[N+]([O-])c1cccc(-c2nc(-c3ccccc3)c(-c3cccs3)[nH]2)c1 | n | n | n | n | n | x | x | x
CCn1c(SCC#N)nc2c(c1=O)C1(CCCC1)Cc1ccccc1-2 | n | n | n | n | -12 | 47% | n | n
Cc1cccc(NC(=O)CN2CCc3cc4c(cc3C2)OCCCO4)c1 | n | n | n | n | n | n | n | n
Oc1ccc(N2CCN(c3nc(-c4cccs4)nc4ccccc34)CC2)cc1 | n | n | n | n | -8.41 | n | n | n
CC(C)NC(=O)C1(S(=O)(=O)c2ccccc2)CC=CC1 | n | n | n | n | n | x | x | x
SMILES | KCNQ1 act | KCNQ1 inh | KCNK3 inh | hERG rescue | KCNK9 inh | KCNK9 block conf | Kir2-1 spec | HEK293 Tl ctr
COc1ccc(C2=NN(C(=O)c3ccccc3)C(c3cccc([N+](=O)[O-])c3)C2)cc1 (configuration not stated) | n | n | n | n | -18 | 54% | n | 28%
CCC(=O)N(CCC(Cc1ccccc1)c1ccc2c(c1)OCO2)Cc1ccccc1F (configuration not stated) | n | 9 | n | n | -13 | 65% | n | 32%
CCOc1ccccc1Oc1cn[nH]c1-c1ccc(O)cc1O | n | n | n | n | -10 | 32% | n | n
Cc1ccc(-c2ccc(SCC(=O)N3CCCc4ccccc43)nn2)cc1 | n | n | x | n | n | n | n | n
O=C1ON=C(c2ccc(Cl)cc2)/C1=C/c1ccc(O)cc1 | n | 8 | x | n | n | n | n | n
Cc1nc(N(C)Cc2ccccc2)c2nnn(Cc3ccccc3)c2n1 | n | n | n | n | n | n | n | n
CCOP(=O)(OCC)c1nc(-c2cccc3ccccc23)oc1NCCc1ccc(OC)cc1 | n | n | n | n | n | n | n | 28.5%
COC(=O)C1=C(C)NC2=C(C(=O)c3ccccc32)C1c1cccc(OC)c1 (configuration not stated) | n | n | n | n | n | x | x | x
Cc1cc(C)c(C(=O)C2OC(=O)C(C)(C)C(=O)C2(C)C)c(C)c1 (configuration not stated) | n | n | n | n | n | n | n | n
CCN(CC)CCNC(=S)Nc1ccc2nc(N3CCCC3)cc(C)c2c1 | n | n | n | n | -9.4 | n | n | n
CC(C)Cn1c(/C=N/Nc2nc3ccccc3[nH]2)nc2ccccc21 | n | 11 | n | n | n | 27% | n | n
COc1ccc(S(=O)(=O)N2CCN(Cc3cccc(OC)c3)CC2)cc1 | n | n | n | n | n | x | x | x
O=C1C=C(C2OC(CO)C(O)C2O)C(=O)N1 (configuration not stated) | x | x | n | x | x | x | x | x
CC(C)CCN1CCNC(=O)C1CC(=O)N(C)CCCN1CCOCC1 (configuration not stated) | n | n | n | n | n | x | x | x
COc1ccc(CN2CCN(C(c3ccc(F)cc3)c3ccc(F)cc3)CC2)c(OC)c1OC | n | n | n | n | n | n | n | n
Cc1ccc(C(=O)O)cc1NC(=O)CSc1ncnc2sc3c(c12)CCC3 | n | n | n | n | n | x | x | x

Bioassay records (PubChem)
